Reference: PMC2806602 (The Journal of neuroscience : the official journal of the …, 2009)
Where a chain is given by its changes, count along the chain named.

Columns and labels:
[1] = biological target: T1, GluRδ2^Lc D742A (Rattus norvegicus, UniProt Q63226, A654T/D742A); assay: Two-electrode voltage-clamp recordings in Xenopus oocytes, GluRδ2^Lc D742A; format: cell-based; conditions: 3 mM Ca^2+; baseline spontaneously active current; ± SEM
T1 sequence (Q63226 24-1007 A654T/D742A): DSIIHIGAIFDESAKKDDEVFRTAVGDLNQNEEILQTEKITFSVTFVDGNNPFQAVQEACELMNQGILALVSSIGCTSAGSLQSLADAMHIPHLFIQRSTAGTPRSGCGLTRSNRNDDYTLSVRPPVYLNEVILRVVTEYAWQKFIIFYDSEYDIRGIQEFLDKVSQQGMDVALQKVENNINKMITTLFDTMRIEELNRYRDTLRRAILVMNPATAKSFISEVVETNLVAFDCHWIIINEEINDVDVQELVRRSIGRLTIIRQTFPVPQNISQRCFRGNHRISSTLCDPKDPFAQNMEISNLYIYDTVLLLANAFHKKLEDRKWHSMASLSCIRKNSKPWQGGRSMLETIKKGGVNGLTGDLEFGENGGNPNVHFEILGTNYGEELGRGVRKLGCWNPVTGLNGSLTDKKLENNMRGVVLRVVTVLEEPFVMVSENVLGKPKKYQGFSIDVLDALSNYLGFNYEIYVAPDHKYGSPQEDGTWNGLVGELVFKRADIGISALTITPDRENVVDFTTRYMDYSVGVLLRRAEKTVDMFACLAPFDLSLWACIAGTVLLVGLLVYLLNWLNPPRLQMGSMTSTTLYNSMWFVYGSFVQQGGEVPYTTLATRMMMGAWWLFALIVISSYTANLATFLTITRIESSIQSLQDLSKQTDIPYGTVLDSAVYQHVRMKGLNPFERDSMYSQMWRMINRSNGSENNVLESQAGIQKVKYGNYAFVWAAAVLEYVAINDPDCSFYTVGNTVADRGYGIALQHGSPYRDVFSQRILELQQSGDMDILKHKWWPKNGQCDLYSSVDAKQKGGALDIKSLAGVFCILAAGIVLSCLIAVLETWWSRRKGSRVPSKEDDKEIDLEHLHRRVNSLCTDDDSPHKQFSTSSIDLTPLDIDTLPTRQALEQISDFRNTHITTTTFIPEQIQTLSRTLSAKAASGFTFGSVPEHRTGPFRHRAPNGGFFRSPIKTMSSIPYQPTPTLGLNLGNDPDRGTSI
Method in brief: (§1)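 Oocytes expressing the Lc mutant were kept in 25 μM NASP to prevent cytotoxicity. Two-electrode voltage clamp at −40 mV and 23°C, 24–72 h after cRNA injection. Bath: 90 mM NaCl, 3 mM KCl, 0.5 mM BaCl2, 10 mM HEPES, pH 7.6. Choline or NMDG chloride balanced Cl− and osmolarity. Values are fold increase over the Ca2+-free spontaneously active baseline on applying 3 mM Ca2+, given as mean ± SEM over oocytes.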

[2] = biological target: T2, GluRδ2^Lc R530K (Rattus norvegicus, UniProt Q63226, A654T/R530K); assay: Two-electrode voltage-clamp recordings in Xenopus oocytes, GluRδ2^Lc R530K; format: cell-based; conditions: 3 mM Ca^2+; baseline spontaneously active current; ± SEM
T2 sequence (Q63226 24-1007 R530K/A654T): T1 sequence (Q63226 24-1007 A654T/D742A) with R507K, A719D
Method in brief: as §1

## [Ca+2] [Ca^2+, calcium]
[1]
  Ca^2+ potentiation (relative to baseline): 3.5 ± 0.11 fold
[2]
  Ca^2+ potentiation (relative to baseline): 3.3 ± 0.20 fold
